MrgX1 ag – agonists of human MrgX1 receptor, primary screen, HEK293 cells, Fluo-4 calcium flux; Mas-related G-protein coupled receptor member X1 (Homo sapiens), Q96LB2; Fluo-4 calcium fluorescence, agonist mode; active compounds read high; B-score at 10 µM; 310,000 compounds, 0.44% hits;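 active means calcium response B-score plate-corrected fluorescence ratio at least 3 library SD, with starting fluorescence B-score inside 5 SD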
Target sequence (Q96LB2 whole entry, looked up): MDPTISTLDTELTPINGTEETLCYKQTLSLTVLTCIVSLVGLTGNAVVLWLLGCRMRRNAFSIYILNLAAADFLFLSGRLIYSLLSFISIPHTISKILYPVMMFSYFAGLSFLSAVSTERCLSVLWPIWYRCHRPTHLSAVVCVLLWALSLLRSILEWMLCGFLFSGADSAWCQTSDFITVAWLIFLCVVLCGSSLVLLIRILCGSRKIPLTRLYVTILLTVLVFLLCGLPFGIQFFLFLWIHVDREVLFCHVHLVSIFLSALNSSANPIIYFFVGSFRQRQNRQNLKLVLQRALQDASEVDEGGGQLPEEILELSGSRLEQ
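times = overnight plating, then 30 min 37 °C plus 30 min room-temperature dye loading | assay system = stable human MrgX1 HEK293 cell line | input = fifteen thousand cells per well | signal = kinetic calcium dye fluorescence, Fluo-4 NW | dosing = compound delivered in addition one of three | read-out = B-scored fluorescence response ratio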
MrgX1 antagonist – antagonists of human MrgX1 receptor, primary screen, HEK293 cells, Fluo-4 calcium flux. 310,000 compounds, 1.3% hits. Mas-related G-protein coupled receptor member X1 (Homo sapiens), Q96LB2. BAM8-22 antagonism; active compounds read low. AID 588676, 2011. B-score at 10 µM;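 active means calcium-response B-score plate-corrected more than 3 library SD below zero, starting fluorescence within 5 deviations, no agonist response on first addition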;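 further: peak minus trough fluorescence over baseline after final BAM8-22 challenge near maximal dose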
MrgX1 PAM – positive allosteric modulators of MrgX1, primary screen, HEK293 cells, Fluo-4 calcium flux; Mas-related G-protein coupled receptor member X1 (Homo sapiens), Q96LB2; FDSS; active compounds read high; B-score at 10 µM; 310,000 compounds, 0.63% hits; AID 588675, 2011;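 active means plate-corrected calcium response at least 3 library SD above typical, normal starting fluorescence, not activating the receptor alone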;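 further: compound read alongside a low EC10 to EC30 dose of BAM8-22 agonist; peak minus trough fluorescence over baseline measured at the second addition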
RGS4 inh – RGS4 inhibitors, primary screen, cell-based, HEK293 M3R inducible RGS4, calcium flux; Fluo-4 calcium flux; active compounds read high; triggered by carbachol at its EC20; 310,000 compounds, 0.45% hits; Regulator of G-protein signaling 4 (Homo sapiens), P49798; B-score at 10 µM; AID 463165, 2010;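 active means B-score, a plate-corrected calcium signal, over three deviations above library mean, with baseline fluorescence within five deviations of library mean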;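 further: RGS4 expression induced by doxycycline in cells with stable M3 receptor; B-score is computed from the integrated fluorescence ratio over baseline after carbachol; higher B-score means a larger calcium signal and so more RGS4 inhibition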
Target sequence (P49798 whole entry, looked up): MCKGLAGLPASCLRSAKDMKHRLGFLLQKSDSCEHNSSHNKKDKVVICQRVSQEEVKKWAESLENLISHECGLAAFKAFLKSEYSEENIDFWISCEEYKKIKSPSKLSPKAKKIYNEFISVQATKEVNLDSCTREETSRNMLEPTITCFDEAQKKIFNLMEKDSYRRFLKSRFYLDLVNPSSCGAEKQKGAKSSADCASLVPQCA
RGS4 pot – RGS4 potentiators or activators, primary screen, cell-based, HEK293 M3R inducible RGS4, calcium flux | B-score at 10 µM | 310,000 compounds, 0.92% hits | AID 463111, 2010 | carbachol calcium flux Fluo4; active compounds read low;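 active means B-score of the integrated calcium signal more than 4 SD below the library mean, with starting fluorescence not abnormally high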;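 further: negative B-score means reduced calcium response which marks RGS4 activation or potentiation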
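test system = HEK293 cells with stable M3R and inducible RGS4 | schedule = recording 10 s baseline at 1 Hz, 100 s post-agonist | technique = Fluo4-AM (2 µM) calcium-flux fluorescence, kinetic read | measure = Agonist-evoked peak-minus-minimum fluorescence over baseline, integrated ratio, B score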
* hit, by the source's call; i = inactive; . = no result shown. Only some compounds are listed: those with a hit (about 3.5% of all), similar ones and a draw of the others.

SMILES | MrgX1 ag | MrgX1 antagonist | MrgX1 PAM | RGS4 inh | RGS4 pot
COc1cccc(C(=O)NNC(=O)Cc2ccc(Cl)cc2)c1 | i | -7* | i | i | i
CN(c1cccc(NC(=O)CN(c2cccc(Cl)c2)S(=O)(=O)c2ccc(Cl)cc2)c1)S(C)(=O)=O | i | i | i | i | i
Cc1cc(C)cc(OCC(=O)NNC(=S)NC(=O)C2CC2)c1 | 32* | i | i | i | i
CCOC(=O)c1cnc2ccc(C(=O)OC)cc2c1NCCc1ccc(OC)c(OC)c1 | i | -6.4* | i | i | i
COC(=O)c1cc(S(=O)(=O)N2c3ccccc3CC2C)cn1C (configuration not stated) | i | i | i | i | i
O=C(O)CC(C(=O)O)n1nc(-c2ccccc2)cc1-c1ccccc1 (configuration not stated) | i | i | i | i | i
Brc1cccc(C2Nc3cccc4cccc(c34)N2)c1 | i | i | i | i | i
Cc1ccc(C(=O)Nc2ccccc2[N+](=O)[O-])cc1S(=O)(=O)N1CCOCC1 | i | i | 8* | i | i
COc1cc(C(=O)Nc2nnc(S(=O)(=O)N3CCCCCC3)s2)cc(OC)c1OC | i | i | i | i | i
O=C(Nc1ccnn1C1CCN(CCCc2ccccc2)CC1)c1ccccc1Cl | i | i | i | i | i
CCCCNC(=O)CCCCCn1c(=O)[nH]c2cc(C(=O)OC)ccc2c1=O | i | i | 14* | i | i
COc1cccc(C(C(=O)NCc2ccco2)N(Cc2ccco2)C(=O)Cn2nnc3ccccc32)c1 (configuration not stated) | i | i | i | i | -7.2*
CN(C)S(=O)(=O)n1cc(/C=C(\NC(=O)c2ccccc2F)C(=O)NCCCn2ccnc2)c2ccccc21 | . | . | . | i | -9.6*
CCCCCCCCCn1ccc(=N)cc1 | i | i | i | i | i
O=C(Nc1nc2c(cc3c4c(cccc42)CC3)s1)c1ccccc1Cl | i | i | i | i | i
COc1cc(N(C(=O)Cc2cccs2)C(C(=O)NC2CCCCC2)c2ccc(C)cc2)ccc1-n1cnnn1 (configuration not stated) | i | -6.3* | i | i | i
Cc1cc(C)nc(/N=C(\N)Nc2ccc(F)c([N+](=O)[O-])c2)n1 | 38* | i | i | i | i
C=CCc1ccc(OCCCCCN2CCOCC2)c(OC)c1 | i | i | i | i | -7.5*
[O-][n+]1cccc2c(Br)cc(Br)c(O)c21 | i | -4.7* | i | i | i
CCOC(=O)Nc1cc(NC(=O)OCC)c(C)nc1C | i | i | i | i | i
Cc1nc2ccc(NC(=O)Cc3ccc(Br)cc3)cc2s1 | i | i | i | i | i
S=c1[nH]nc(-c2ccccn2)n1/N=C/c1cccc2ccccc12 | i | i | i | i | i
CC(=O)N1c2c(cc(Br)cc2S(=O)(=O)N2CCN(c3ccccc3F)CC2)CC1C (configuration not stated) | i | -7.8* | i | i | i
CCOC(=O)COc1ccccc1/C=N\NC(=O)c1cc2c(ccc3ccccc32)o1 | i | i | i | i | -8.8*
CCc1nnc(NC(=O)c2ccc(-c3ccc([N+](=O)[O-])cc3Cl)o2)s1 | i | i | i | i | i
SMILES | MrgX1 ag | MrgX1 antagonist | MrgX1 PAM | RGS4 inh | RGS4 pot
Cc1ccc(CNC(=O)Cc2ccc(-c3ccccc3)cc2)cc1 | i | i | i | i | i
CC(=O)N1CCN(C(=O)COc2ccc(Br)cc2)CC1 | i | i | i | i | i
COc1cc(CNCc2ccc(Br)cc2)cc(OC)c1 | i | i | i | i | i
Cc1cc(F)c(F)c(C(=O)N2CCN(C)CC2)c1Cl | i | i | i | i | i
CCCCn1c(=O)c2ccccc2n2c(=S)[nH]nc12 | i | -5.4* | i | i | i
COc1ccc(C(=O)NN2CCCCC2)cc1OC | i | -5* | i | i | i
COC(OC)c1ccc(C#N)c(SCc2ccc(C)cc2)n1 | i | i | i | i | i
O=[N+]([O-])c1cc(-c2nnc(Nc3ccc(O)cc3)c3ccccc23)ccc1N1CCOCC1 | i | -4.7* | i | i | i
CSCCC(NC(=O)c1ccco1)C(=O)OCc1cc([N+](=O)[O-])cc2c1OCOC2 (configuration not stated) | 28* | i | i | i | i
Cc1cccc(C(=O)NNC(=O)CCC(=O)Nc2cccc(Cl)c2C)c1 | i | -6.9* | i | i | i
Cc1ccc(C(=O)O/N=C2\CC3CCC2(C)C3(C)C)cc1 (configuration not stated) | i | i | 6.6* | i | i
C=CCNCc1cc(=O)n2c(-c3ccccc3)csc2n1 | i | i | i | i | -8.8*
C=CCn1c(SCC(=O)Nc2sccc2C(N)=O)nc2sc(CC)cc2c1=O | i | i | i | i | i
COc1cc(C(=O)NCCc2ccc(F)cc2)ccc1OCC(=O)N1CCOCC1 | i | i | i | i | i
COc1ccc(-c2nn(-c3ccccc3)cc2/C=N/NC(=O)c2ccc(Br)o2)cc1 | i | i | i | i | -8.1*
COCCNC(=O)C(c1ccco1)N(C(=O)Cn1nnc2ccccc21)c1ccc(C)cc1C (configuration not stated) | i | i | 7.9* | i | i
COc1cc(C(=O)Nc2nnc(SC)s2)c([N+](=O)[O-])cc1OC | i | i | i | i | i
COc1ccccc1/C=c1\sc2nc(-c3ccco3)nn2c1=O | i | i | i | i | i
COC(=S)Nc1cccc(C(F)(F)F)c1 | i | i | i | i | i
